Laboratory results: ChEMBL document CHEMBL1137668, “Activities of several classes of acyclic nucleoside phosphonates against camelpox virus replication in different cell culture models” (Antimicrob Agents Chemother, 2007)
pEC50: −log10 of the molar value. The source made the active and inactive calls. No cut-off for these calls is given here.

Legend:
[1] = Selectivity index, ratio of CC50 for HEL299 cells to EC50 for Camelpox virus CML1 infected in HEL299 cells; assay type: toxicity, cell-based, HEL 299; conditions: human, HEL299 cells; read-out: Ratio CC50/IC50
[2] = Selectivity index, ratio of CC50 for HEL299 cells to EC50 for Camelpox virus CML14 infected in HEL299 cells; assay type: toxicity, cell-based, HEL 299; conditions: human, HEL299 cells; read-out: Ratio CC50/IC50
[3] = Cytotoxicity against HEL299 cells after 4 days by Z1 Coulter counting analysis; assay type: cell-based, HEL 299; conditions: human, HEL299 cells
How it was run: (§1)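 Cell growth inhibition: HEL cells were seeded at 3.5 × 10³ per well and PHKs at 5 × 10³ per well. Serial dilutions were added in duplicate after 1 day (HEL) or 3 days (PHK). After 4 days with compound, cells were trypsinized and counted with a Coulter counter (8 μm lower limit). CC50 is the concentration reducing growth by 50%, mean ± SD of at least two experiments.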

[4] = Selectivity index, ratio of CC50 for human PHK to EC50 for Camelpox virus CML1 infected in human PHK
Camelpox virus [5] = experiment: Antiviral activity against Camelpox virus CML14 infected in HEL299 cells assessed as reduction in viral titer after 6 days postinfection by virus yield reduction assay; assay type: functional; conditions: for Activity: HEL 299; for EC99: CML14, HEL 299, 144 h
[6] = Cytotoxicity against human PHK after 4 days by Z1 Coulter counting analysis; conditions: PHK cells; how it was run: as §1
Camelpox virus [7] = experiment: Antiviral activity against Camelpox virus CML14 infected in human PHK assessed as inhibition of virus-induced cytopathic effect after 6 days by Giemsa staining; assay type: functional, organism-based; conditions: CML14, 144 h
Camelpox virus [8] = experiment: Antiviral activity against Camelpox virus CML1 infected in human PHK assessed as reduction in viral titer after 6 days postinfection by virus yield reduction assay; assay type: functional; conditions: for EC99: CML1, 144 h
Camelpox virus [9] = experiment: Antiviral activity against Camelpox virus CML1 infected in HEL299 cells assessed as reduction in viral titer after 6 days postinfection by virus yield reduction assay; assay type: functional; conditions: for EC99: CML1, HEL 299, 144 h; for Activity: HEL 299
Camelpox virus [10] = experiment: Antiviral activity against Camelpox virus CML1 infected in human PHK assessed as inhibition of virus-induced cytopathic effect after 6 days by Giemsa staining; assay type: functional, organism-based; conditions: CML1, 144 h
Camelpox virus [11] = experiment: Antiviral activity against Camelpox virus CML14 infected in HEL299 cells assessed as inhibition of virus-induced cytopathic effect after 6 days by Giemsa staining; assay type: functional, organism-based; conditions: CML14, HEL 299, 144 h
Camelpox virus [12] = experiment: Antiviral activity against Camelpox virus CML1 infected in HEL299 cells assessed as inhibition of virus-induced cytopathic effect after 6 days by Giemsa staining; assay type: functional, organism-based; conditions: CML1, HEL 299, 144 h
Camelpox virus [13] = experiment: Antiviral activity against Camelpox virus CML1-induced cytopathic effect in human PHK raft culture assessed as full protection of differentiated epithelium at 164uM treated after 7 days postinfection; assay type: functional, organism-based
[14] = Selectivity index, ratio of CC50 for human PHK to EC50 for Camelpox virus CML14 infected in human PHK
Camelpox virus [15] = experiment: Antiviral activity against Camelpox virus CML1 infected in differentiated human PHK raft culture assessed as reduction in viral titer determined in HEL299 cells treated after 7 days postinfection by virus yield reduction assay; assay type: functional; conditions: CML1, HEL 299, 168 h
Camelpox virus [16] = experiment: Antiviral activity against Camelpox virus CML14 infected in human PHK assessed as reduction in viral titer after 6 days postinfection by virus yield reduction assay; assay type: functional; conditions: for EC99: CML14, 144 h
Camelpox virus [17] = experiment: Antiviral activity against Camelpox virus CML1 infected in differentiated human PHK raft culture assessed as inhibition of viral replication at 6 uM treated after 7 days postinfection by virus yield reduction assay; assay type: functional, organism-based
Camelpox virus [18] = experiment: Antiviral activity against Camelpox virus CML1-induced cytopathic effect in human PHK raft culture assessed as full protection of differentiated epithelium at 65 uM treated after 7 days postinfection; assay type: functional, organism-based

Compound | selectivity ratio [1] | selectivity ratio [2] | CC50 at 96 h [3] [µM] | Ratio CC50/IC50 [4] | Activity (Camelpox virus [5]) | CC50 at 96 h [6] [µM] | pEC50 (Camelpox virus [7]) | Activity (Camelpox virus [8]) | Activity (Camelpox virus [9]) | pEC50 (Camelpox virus [10]) | pEC50 (Camelpox virus [11]) | pEC50 (Camelpox virus [12]) | Ratio CC50/IC50 [14] | Activity (Camelpox virus [16]) | other results
Nc1ccn(C[C@H]2COP(=O)(O)CO2)c(=O)n1 [CYCLIC CIDOFOVIR] | 55 | 38 | 335 | 2 | Dose-dependent effect | 17 | 5.04 | Dose-dependent effect | Dose-dependent effect | 5.14 | 5.06 | 5.21 | 2 | Dose-dependent effect | EC99 (Camelpox virus [8]): 59 µM; EC99 (Camelpox virus [9]): 64 µM; Activity (Camelpox virus [13]): Active; EC99 (Camelpox virus [15]): 38 µM
Nc1ncnc2c1ncn2C[C@@H](CO)OCP(=O)(O)O | 66 | 60 | 32 | 1 | Dose-dependent effect | 1 | 5.85 | Dose-dependent effect | Dose-dependent effect | 6.00 | 6.30 | 6.30 | 1 | Dose-dependent effect | EC99 (Camelpox virus [5]): 1 µM; EC99 (Camelpox virus [16]): 2 µM
Nc1ncnc2c1ncn2C[C@H]1COP(=O)(O)CO1 | 393 | 441 | 63 | 2 | Dose-dependent effect | 3 | 5.51 | Dose-dependent effect | Dose-dependent effect | 5.80 | 7.00 | 6.70 | 1 | Dose-dependent effect | EC99 (Camelpox virus [5]): 2 µM; EC99 (Camelpox virus [9]): 3 µM; EC99 (Camelpox virus [16]): 6 µM
CC(C)(C)C(=O)OCOP(=O)(COC(CO)Cn1cnc(N)nc1=O)OCOC(=O)C(C)(C)C (stereo unspecified) | 250 | 250 | 5 | 2 |  | 1 | 6.52 |  | Dose-dependent effect | 6.22 | 7.70 | 7.70 | 4 |  | 
Nc1nc(NCCS(=O)(=O)O)c2ncn(CCOCP(=O)(O)O)c2n1 | < 2 | < 2 | 258 | <1 |  | 102 | < 3.90 |  |  | < 3.90 | < 3.90 | < 3.90 | <1 |  | 
C[C@H](O)[C@H](Nc1nc(N)nc2c1ncn2CCOCP(=O)(O)O)C(=O)O | 1 | 1 | 56 | <0.1 |  | > 16 | < 3.89 |  |  | < 3.89 | 4.15 | 4.20 | <0.1 |  | 
CC(C)CC(Nc1nc(N)nc2c1ncn2CCOCP(=O)(O)O)C(=O)O (racemic) | 0.2 | 0.3 | 12 | 0.1 |  | 8 | 4.06 |  |  | 4.11 | 4.35 | 4.28 | 0.1 |  | 
Nc1nc(N)c2ncn(C[C@@H](CO)OCP(=O)(O)O)c2n1 | 249 | 70 | 45 | 2 | Dose-dependent effect | 2 | 5.92 | Dose-dependent effect | Dose-dependent effect | 6.10 | 6.22 | 6.70 | 1 | Dose-dependent effect | EC99 (Camelpox virus [5]): 1 µM; Activity (Camelpox virus [17]): Active; EC99 (Camelpox virus [16]): 2 µM
Nc1nc2c(ncn2CCOCP(=O)(O)O)c(=O)[nH]1 [GS-438] | 0.3 | 0.2 | 1 | 0.1 |  | 0.3 | 5.36 |  |  | 5.54 | 5.26 | 5.48 | 0.1 |  | 
Nc1nc(NCCC(=O)O)c2ncn(CCOCP(=O)(O)O)c2n1 | < 2 | < 2 | 294 | <2 |  | 258 | < 3.86 |  |  | < 3.86 | < 3.86 | < 3.86 | <2 |  | 
Nc1cc(OCCOCP(=O)(O)O)nc(N)n1 | < 0.3 | < 0.3 | 66 | 0.1 |  | 4 | 4.27 |  |  | 4.31 | < 3.72 | < 3.72 | 0.1 |  | 
Nc1nc(Cl)c2ncn(CCOCP(=O)(O)O)c2n1 | 1 | 1 | 8 | 0.2 |  | 1 | 4.80 |  |  | 5.10 | 5.03 | 5.16 | 0.1 |  | 
Nc1nc(NC(CC(=O)O)C(=O)O)c2ncn(CCOCP(=O)(O)O)c2n1 (racemic) | 0.4 | 0.4 | 20 | <0.1 |  | 16 | < 3.91 |  |  | < 3.91 | 4.34 | 4.32 | <0.1 |  | 
NC1=NC(OC[C@@H]2CP(=O)(O)CO2)=CC(N)N1O (stereo partly specified) | 28 | 19 | 147 | 3 |  | 43 | 4.74 |  |  | 4.79 | 5.12 | 5.28 | 2 |  | 
Nc1nc(NC(Cc2ccccc2)C(=O)O)c2ncn(CCOCP(=O)(O)O)c2n1 (racemic) | < 1 | < 1 | 101 | <0.2 |  | 27 | < 3.94 |  |  | < 3.94 | < 3.94 | < 3.94 | <0.2 |  | 
C[C@H](COC1=CC(N)N(O)C(N)=N1)OCP(=O)(O)O (stereo partly specified) | 99 | 82 | 162 | 1 | Dose-dependent effect | 5 | 5.34 | Dose-dependent effect | Dose-dependent effect | 5.41 | 5.70 | 5.80 | 1 | Dose-dependent effect | EC99 (Camelpox virus [5]): 9.5 µM; EC99 (Camelpox virus [8]): 9.5 µM; EC99 (Camelpox virus [9]): 9.5 µM; EC99 (Camelpox virus [15]): 5 µM; EC99 (Camelpox virus [16]): 9.5 µM
Nc1ccn(C[C@@H](CO)OCP(=O)(O)O)c(=O)n1.O.O [CIDOFOVIR] | 23 | 29 | 192 | 1 | Dose-dependent effect | 7 | 5.06 | Dose-dependent effect | Dose-dependent effect | 5.28 | 5.18 | 5.09 | 1 | Dose-dependent effect | Activity (Camelpox virus [18]): Active; EC99 (Camelpox virus [8]): 16 µM; EC99 (Camelpox virus [9]): 58 µM; EC99 (Camelpox virus [15]): 6 µM
Nc1nc(NCCCC(=O)O)c2ncn(CCOCP(=O)(O)O)c2n1 | < 2 | < 2 | 282 | 1 |  | > 134 | < 3.87 |  |  | < 3.87 | < 3.87 | < 3.87 | 1 |  | 
